In ChEMBL document CHEMBL3286203, “Reactive oxygen species (ROS) inducible DNA cross-linking agents and their effect on cancer cells and normal lymphocytes” (J Med Chem, 2014):
Active and inactive are the calls of the source. No cut-off for these calls is given here.

Tests used:
[1] = tested on: HCT-116; experiment: Cytotoxicity against human HCT116 cells after 48 hrs by SRB assay; format: functional; details: HCT-116, 48 h
Outline: (§1)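 GI50 was determined in the NCI Developmental Therapeutics Program in vitro 60-line cancer screen. Tumour lines were maintained in RPMI 1640 containing 5% FBS and 2 mM L-glutamine. Cells were inoculated at 5000–40 000 cells/well according to each line's doubling time before drug exposure.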

[2] = tested on: SF-539; experiment: Cytotoxicity against human SF539 cells after 48 hrs by SRB assay; format: functional; details: SF-539, 48 h
Outline: (§2)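 GI50 from the NCI Developmental Therapeutics Program in vitro human tumor cell screen. Cell lines were maintained in RPMI 1640 with 5% fetal bovine serum and 2 mM L-glutamine. They were seeded at 5000–40 000 cells/well, depending on each line's doubling time, then exposed to drug for 48 h at 37 °C, 5% CO2.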

[3] = tested on: CAKI-1; experiment: Cytotoxicity against human Caki1 cells after 48 hrs by SRB assay; format: functional; details: CAKI-1, 48 h; outline: as §1
[4] = Induction of [32P]-labeled 49-mer oligonucleotide duplex DNA 12 with GNC sequence at terminus (unknown origin) interstrand cross-linking at 1 mM after 16 hrs by PAGE in presence of O2-
[5] = tested on: SK-OV-3; experiment: Cytotoxicity against human SKOV3 cells after 48 hrs by SRB assay; format: functional; details: SK-OV-3, 48 h; outline: as §2
[6] = Induction of [32P]-labeled 49-mer oligonucleotide duplex DNA 12 interstrand cross-linking (unknown origin) at purine nucleotide site using compound radiolabeled at 5' of 12b at 90 deg C after 30 mins by PAGE in presence of piperidine
[7] = tested on: TK-10; experiment: Cytotoxicity against human TK10 cells after 48 hrs by SRB assay; format: functional; details: TK-10, 48 h
Outline: (§3)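 GI50 from the NCI-60 DTP human tumour line screen. Lines grown in RPMI 1640 with 5% fetal bovine serum and 2 mM L-glutamine, plated at 5000–40 000 cells/well according to doubling time. Incubated 48 h at 37 °C, 5% CO2.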

[8] = tested on: PC-3; experiment: Cytotoxicity against human PC3 cells after 48 hrs by SRB assay; format: functional; details: PC-3, 48 h; outline: as §2
[9] = Induction of [32P]-labeled 49-mer oligonucleotide duplex DNA 12 with GNC sequence at terminus (unknown origin) interstrand cross-linking at 1 mM after 16 hrs by PAGE in presence of OCL-
[10] = tested on: U-251; experiment: Cytotoxicity against human U251 cells after 48 hrs by SRB assay; format: functional; details: U-251, 48 h; outline: as §3
[11] = Induction of [32P]-labeled 49-mer oligonucleotide duplex DNA 12 interstrand cross-linking (unknown origin) at purine nucleotide site using compound radiolabeled at 5' of 12a at 90 deg C after 30 mins by PAGE in presence of piperidine
Outline: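 Cross-linked duplex, with strand 12a 32P-labelled at the 5′ end, heated at 90 °C either in phosphate buffer pH 7.0 or in 1.0 M piperidine. Cleavage sites were assigned by denaturing PAGE against G + A sequencing and Fe·EDTA markers.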

[12] = tested on: SN12C; experiment: Cytotoxicity against human SN12C cells after 48 hrs by SRB assay; format: functional; outline: as §2
[13] = tested on: HOP-92; experiment: Cytotoxicity against human HOP92 cells after 48 hrs by SRB assay; format: functional; details: HOP-92, 48 h; outline: as §1
[14] = Cytotoxicity against human UACC257 cells after 48 hrs by SRB assay; format: functional; details: UACC-257, 48 h; outline: as §3
[15] = tested on: SNB-19; experiment: Cytotoxicity against human SNB19 cells after 48 hrs by SRB assay; format: functional; details: SNB-19, 48 h; outline: as §3
[16] = Cytotoxicity against human UACC62 cells after 48 hrs by SRB assay; format: functional; details: UACC-62, 48 h; outline: as §3
[17] = Induction of [32P]-labeled 49-mer oligonucleotide duplex DNA 12 interstrand cross-linking (unknown origin) at purine nucleotide site using compound radiolabeled at 3' of 12a in phosphate buffer at pH 7 at 90 degC after 30 mins by PAGE
[18] = tested on: ACHN; experiment: Cytotoxicity against human ACHN cells after 48 hrs by SRB assay; format: functional; outline: as §1
[19] = tested on: SF-268; experiment: Cytotoxicity against human SF268 cells after 48 hrs by SRB assay; format: functional; details: SF-268, 48 h; outline: as §2
[20] = Induction of [32P]-labeled 49-mer oligonucleotide duplex DNA 12 with GNC sequence at terminus (unknown origin) interstrand cross-linking at 1 mM after 16 hrs by PAGE in presence of TBHP
[21] = tested on: LOX IMVI; experiment: Cytotoxicity against human LOXIMVI cells after 48 hrs by SRB assay; format: functional; outline: as §1
[22] = Cytotoxicity against human OVCAR3 cells after 48 hrs by SRB assay; format: functional; details: OVCAR-3, 48 h; outline: as §2
[23] = tested on: IGROV-1; experiment: Cytotoxicity against human IGROV1 cells after 48 hrs by SRB assay; format: functional; details: IGROV-1, 48 h; outline: as §1
[24] = Induction of [32P]-labeled 49-mer oligonucleotide duplex DNA 12' with GNC sequence in middle (unknown origin) interstrand cross-linking at 1 mM after 12 hrs by PAGE in presence of H2O2
[25] = tested on: CLL; experiment: Induction of apoptosis in human CLL cells at 10 uM by Annexin/propidium iodide staining-based assay; format: functional, cell-based; details: TDE = time-dependent effect
[26] = Induction of apoptosis in human lymphocytes at 10 uM after 24 to 48 hrs by Annexin/propidium iodide staining-based assay; format: cell-based; details: lymphocyte
[27] = Drug level in phosphate buffer treated with 40 mM N,N-Bis(2-chloroethyl)-4-(4,4,5,5-tetramethyl-1,3,2-dioxaborolan-2-yl)aniline after 30 mins by 1H-NMR analysis in presence of H2O2; format: physicochemical; details: 0.5 h
Outline: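 1H NMR of the boronate mustard (40 mM) with H2O2 (60 mM), 30 min after H2O2 addition. Solvent was 400 mM phosphate buffer pH 8 (50 μL) in DMSO-d6 (450 μL). Read-out is conversion to the activated product.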

[28] = tested on: CLL; experiment: Induction of apoptosis in human CLL cells at 10 uM after 24 hrs by DCDFA assay in presence of NAC; format: functional, cell-based
[29] = Induction of apoptosis in human CLL cells at 10 uM after 48 hrs by Annexin/propidium iodide staining-based assay (reference value: 91%); format: functional
[30] = Induction of apoptosis in human CLL cells at 10 uM after 24 hrs by Annexin/propidium iodide staining-based assay (reference value: 95%); format: functional
[31] = (§4) Induction of apoptosis in human CLL cells after 24 hrs by Annexin/propidium iodide staining-based assay; format: functional, cell-based
Outline: (§5)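 Primary CLL lymphocytes, Ficoll-Hypaque isolated from patient peripheral blood. Held fresh in RPMI 1640 with 10% autologous plasma. Dose–response over 24 h (n = 3). Apoptosis by annexin V–FITC/PI double staining and flow cytometry; IC50 derived from the dose–response.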

[32] = tested on: CLL; experiment: as §4; format: functional, cell-based; outline: as §5
[33] = Drug level in deuterated phosphate buffer treated with 40 mM N,N-Bis(2-chloroethyl)-4-(4,4,5,5-tetramethyl-1,3,2-dioxaborolan-2-yl)aniline after 24 hrs by 1H-NMR analysis; format: physicochemical
Outline: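 1H NMR of the boronate mustard (40 mM) held 24 h in deuterated potassium phosphate buffer (4.0 mM) with no H2O2. Solvent was 1.0 M deuterated potassium phosphate buffer/DMSO-d6/D2O = 2:450:48.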

Row | SMILES | GI50 [1] | GI50 [2] | GI50 [3] | GI50 [5] | Activity [6] | GI50 [7] | GI50 [8] | GI50 [10] | Activity [11] | GI50 [12] | GI50 [13] | GI50 [14] | GI50 [15] | GI50 [16] | Activity [17] | GI50 [18] | GI50 [19] | GI50 [21] | GI50 [22] | GI50 [23] | also measured
1 | CC1(C)OB(c2ccc(N(CCCl)CCOS(C)(=O)=O)cc2)OC1(C)C | 11.1 µM | 4.83 µM | 3.1 µM | 8.96 µM | Active | 18 µM | 15.1 µM | 0.7 µM | Active | 4.4 µM | 11.5 µM | 13 µM | 10.2 µM | 5.83 µM | Active | 3.03 µM | 5.39 µM | 4.72 µM | 13.4 µM | 13.6 µM | Activity [4]: 5%; Activity [9]: 0.9%; Activity [20]: 1%
2 | CC1(C)OB(c2ccc(N(CCBr)CCOS(C)(=O)=O)cc2)OC1(C)C |  |  |  |  | Active |  |  |  | Active |  |  |  |  |  | Active |  |  |  |  |  | 
3 | CC1(C)OB(c2ccc(N(CCBr)CCBr)cc2)OC1(C)C |  |  |  |  | Active |  |  |  | Active |  |  |  |  |  | Active |  |  |  |  |  | Activity [24]: 35%
4 | CC1(C)OB(c2ccc(N(CCCl)CCBr)cc2)OC1(C)C | 13.9 µM | 6.37 µM | 3.52 µM | 9.25 µM | Active | 22.6 µM | 17.7 µM | 5.07 µM | Active | 4.45 µM | 12.8 µM | 13.4 µM | 10.6 µM | 9.38 µM | Active | 3.4 µM | 4.9 µM | 6.6 µM | 15 µM | 19.1 µM | Activity [25]: tde; Activity [26]: Toxic; Drug metabolism [27]: metabolite_detected; Activity [28]: inactive; Activity [29]: 81%; Activity [30]: 90%; IC50 [31]: 10.8 µM; Activity [32]: Dose-dependent effect
5 | CC1(C)OB(c2ccc(N(CCCl)CCCl)cc2)OC1(C)C | 11.6 µM | 5.7 µM | 2.78 µM | 8.03 µM | Active | 16.7 µM | 14.3 µM | 3.75 µM | Active | 4.11 µM | 9.24 µM | 11.6 µM | 8.06 µM | 6.12 µM | Active | 3.64 µM | 4.61 µM | 5.17 µM | 14.6 µM | 15.6 µM | Activity [4]: 5%; Activity [25]: tde; Activity [9]: 0.9%; Activity [26]: Toxic; Activity [20]: 1%; Activity [29]: 83%; Activity [24]: 27%; Drug metabolism [33]: metabolite_detected; Activity [30]: 93%; IC50 [31]: 9.26 µM; Activity [32]: Dose-dependent effect
